Type in all cases: functional
For assay [1], the system named is Radical scavenging activity. Description: Antioxidant activity assessed as DPPH free radical scavenging activity at 300 ug/mL after 20 min by UV-Vis spectrophotometric analysis. A digest of the protocol: (§1)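 DPPH radical scavenging: samples were held at room temperature for 20 min in the dark, and absorbance was read at 517 nm. The control contained DMSO without compound, and methanol was used for baseline correction. Scavenging percentage was calculated from the absorbances.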
On the technique in general: The DPPH test is a chemical assay of radical scavenging.

For assay [2], the system named is Radical scavenging activity. As to the kind of experiment: Antioxidant activity assessed as DPPH free radical scavenging activity at 40 ug/mL after 20 min by UV-Vis spectrophotometric analysis. A digest of the protocol:
as §1

The test system of another assay is Dickeya chrysanthemi. As to the kind of experiment: Antibacterial activity against Erwinia chrysanthemi ITCC B-40 assessed as as growth inhibition at 100 ug/disk after 24 hr by disk diffusion method. Conditions: ITCC B-40, 24 h, read-out: DIZ. A digest of the protocol: (§2)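 Disk diffusion on nutrient agar. Strains kept on NA slants at 37 °C and subcultured in nutrient broth before testing. A log-phase culture was spread on solidified medium, and sterile disks were loaded with compound from DMSO stock. DMSO served as control, with commercial antibiotics for reference. Plates ran 24 h at 37 °C, and inhibition zones (mm) were read in quadruplicate.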
Background: A growth-free zone around the sample is the usual read-out of agar diffusion tests.

Assay [3] has as its system Radical scavenging activity. As to the kind of experiment: Antioxidant activity assessed as DPPH free radical scavenging activity at 400 ug/mL after 20 min by UV-Vis spectrophotometric analysis. A digest of the protocol: as §1
In another assay the test system is Bacillus thuringiensis. As to the kind of experiment: Antibacterial activity against Bacillus thuringiensis MTCC 6941 assessed as growth inhibition at 100 ug/disk after 24 hr by disk diffusion method. As to conditions: MTCC 6941, 24 h, read-out: DIZ. A digest of the protocol:
as §2

The test system of assay [4] is Radical scavenging activity. Description: Antioxidant activity assessed as DPPH free radical scavenging activity after 20 min by UV-Vis spectrophotometric analysis. Details: concentration or dose not given beside the values. A digest of the protocol:
as §1

For a further assay, the system named is Staphylococcus aureus. As to the kind of experiment: Antibacterial activity against Staphylococcus aureus MTCC 3160 assessed as growth inhibition at 100 ug/disk after 24 hr by disk diffusion method. As to conditions: MTCC 3160, 24 h, read-out: DIZ. A digest of the protocol:
as §2

The test system of a further assay is Pseudomonas aeruginosa. Description: Antibacterial activity against Pseudomonas aeruginosa MTCC 2581 assessed as growth inhibition at 100 ug/disk after 24 hr by disk diffusion method. Conditions: MTCC 2581, 24 h, read-out: DIZ. A digest of the protocol:
as §2

Assay [5] has as its system Radical scavenging activity. Description: Antioxidant activity assessed as DPPH free radical scavenging activity at 80 ug/mL after 20 min by UV-Vis spectrophotometric analysis. A digest of the protocol:
as §1

For assay [6], the system named is Radical scavenging activity. As to the kind of experiment: Antioxidant activity assessed as DPPH free radical scavenging activity at 60 ug/mL after 20 min by UV-Vis spectrophotometric analysis. A digest of the protocol:
as §1

Assay [7] deals with Radical scavenging activity. As to the kind of experiment: Antioxidant activity assessed as DPPH free radical scavenging activity at 200 ug/mL after 20 min by UV-Vis spectrophotometric analysis. A digest of the protocol:
as §1

For the next assay, the system named is Athelia rolfsii. Description: Antifungal activity against Athelia rolfsii ITCC 6181 by food poisoning method. As to conditions: Agroathelia rolfsii. A digest of the protocol:
(§3)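 Poisoned food technique on PDA at several concentrations. A 5 mm mycelial plug from the growing edge of a 2-week-old colony was placed inoculum-side down at the plate centre. Plates incubated at 27 °C until control growth was nearly complete. Colony diameter measured, percent inhibition calculated against control, LC50 derived. Four replicates per treatment.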

The subject of assay [8] is Radical scavenging activity. Description: Antioxidant activity assessed as DPPH free radical scavenging activity at 10 ug/mL after 20 min by UV-Vis spectrophotometric analysis. A digest of the protocol:
as §1

Another assay deals with Rhizoctonia solani. Description: Antifungal activity against Rhizoctonia solani ITCC 5563 by food poisoning method. A digest of the protocol:
as §3

The next assay has as its system Xanthomonas oryzae. As to the kind of experiment: Antibacterial activity against Xanthomonas oryzae ITCC B-47 assessed as as growth inhibition at 100 ug/disk after 24 hr by disk diffusion method. As to conditions: ITCC B-47, 24 h, read-out: DIZ.
A further assay deals with Bacillus pumilus. Description: Antibacterial activity against Bacillus pumilus MTCC 2466 assessed as growth inhibition at 100 ug/disk after 24 hr by disk diffusion method. Conditions: MTCC 2466, 24 h, read-out: DIZ. A digest of the protocol: as §2
Assay [9] relates to Radical scavenging activity. Description: Antioxidant activity assessed as DPPH free radical scavenging activity at 20 ug/mL after 20 min by UV-Vis spectrophotometric analysis. A digest of the protocol:
as §1

The subject of assay [10] is Radical scavenging activity. Description: Antioxidant activity assessed as DPPH free radical scavenging activity at 500 ug/mL after 20 min by UV-Vis spectrophotometric analysis. A digest of the protocol:
as §1

For a further assay, the system named is Klebsiella pneumoniae. As to the kind of experiment: Antibacterial activity against Klebsiella pneumoniae MTCC 7028 assessed as growth inhibition at 100 ug/disk after 24 hr by disk diffusion method. Conditions: MTCC 7028, 24 h, read-out: DIZ. A digest of the protocol:
as §2

For assay [11], the system named is Radical scavenging activity. As to the kind of experiment: Antioxidant activity assessed as DPPH free radical scavenging activity at 100 ug/mL after 20 min by UV-Vis spectrophotometric analysis. A digest of the protocol:
as §1

In brackets after ≈: the same amount, converted by molar mass.

As usually defined, the IC50 is the concentration at which inhibition is half-maximal. As usually defined, the LC50 is the concentration lethal to half of the exposed cells or organisms.

For the molecule `COc1ccc(C2CC(c3ccc(OC)c(OC)c3)=Cc3n[nH]c(O)c32)cc1` (configuration not stated), the Activity in [1] was 75.3%; in assay [2], 12.8%; in assay [3], 82.6%; in assay [4] it was 12.8%; in assay [5], 31.1%; in [6] it was 26.3%. The Activity was found to be 58.8% in [7]; 3.5% in [8]; 5.3% in assay [9]; 82.6% in [10]; 36.5% in assay [11]. Moreover, the zone of inhibition at 100 µg/disc in the assay with Dickeya chrysanthemi, in the assay on Bacillus thuringiensis, with Staphylococcus aureus, in the assay with Pseudomonas aeruginosa, in the assay on Xanthomonas oryzae and in the assay with Bacillus pumilus was 0 mm each time. Further, the zone of inhibition at 100 µg/disc with Klebsiella pneumoniae was 0 mm. Besides, the IC50 in assay [4] stood at 146.68 mg/L (≈ 388 µM). Also, the LC50 in the assay on Athelia rolfsii turned out to be 894 mg/L (≈ 2360 µM); with Rhizoctonia solani it was 611 mg/L (≈ 1610 µM).
Regarding `O=[N+]([O-])c1ccc(C2=Cc3n[nH]c(O)c3C(c3ccc4c(c3)OCO4)C2)cc1` (configuration not stated), the Activity in assay [1] came to 87.9%; in assay [2] it was 19.8%; in assay [3] it was 87.3%; in assay [4], 19.8%; in assay [5], 44.5%; in assay [6], 38.4%. Also, the Activity in assay [7] was determined as 83.4%; in [8] it was 5.3%; in assay [9], 5.8%; in assay [10] it was 87.3%; in assay [11], 50.7%. Also, the zone of inhibition at 100 µg/disc with Dickeya chrysanthemi, in the assay on Bacillus thuringiensis, in the assay on Staphylococcus aureus, with Pseudomonas aeruginosa, in the assay on Xanthomonas oryzae and with Bacillus pumilus was 0 mm throughout. Moreover, the zone of inhibition at 100 µg/disc with Klebsiella pneumoniae was found to be 0 mm. Besides, the IC50 in assay [4] is 95.82 mg/L (≈ 254 µM). Besides, the LC50 in the assay on Athelia rolfsii was determined as 963 mg/L (≈ 2550 µM); in the assay with Rhizoctonia solani, 931 mg/L (≈ 2470 µM).
For `Cc1ccc(C2CC(c3ccccc3)=Cc3n[nH]c(O)c32)cc1` (configuration not stated), the Activity was 81.8% in assay [1]; 18.2% in assay [2]; 85.7% in assay [3]; 18.2% in assay [4]; 36.4% in assay [5]; 35.1% in assay [6]. The Activity worked out at 69.9% in assay [7]; 9.2% in assay [8]; 14.5% in assay [9]; 85.7% in assay [10]; 41.2% in assay [11]. For the same molecule, the zone of inhibition at 100 µg/disc is 0 mm in the assay with Dickeya chrysanthemi; 0 mm with Bacillus thuringiensis; 5 mm with Staphylococcus aureus; 10 mm in the assay on Pseudomonas aeruginosa; 0 mm with Xanthomonas oryzae; 0 mm with Bacillus pumilus. Moreover, the zone of inhibition at 100 µg/disc with Klebsiella pneumoniae was 0 mm. The IC50 in assay [4] was determined as 106.62 mg/L (≈ 353 µM). Besides, the results for the LC50 with Athelia rolfsii and with Rhizoctonia solani were 922 mg/L (≈ 3050 µM) and 745 mg/L (≈ 2460 µM), respectively.
On to `COc1ccc(C2CC(c3ccccc3)=Cc3n[nH]c(O)c32)cc1` (configuration not stated), for which the Activity turned out to be 89.7% in assay [1]; 50.3% in [2]; 88.9% in [3]; 50.2% in assay [4]; 88.4% in [5]; 79.7% in [6]. Moreover, the Activity in [7] worked out at 91.8%; in [8], 16.8%; in [9] it was 30.6%; in [10] it was 90.2%; in assay [11], 89%. Moreover, the zone of inhibition at 100 µg/disc with Dickeya chrysanthemi, in the assay with Bacillus thuringiensis, with Staphylococcus aureus, with Pseudomonas aeruginosa, in the assay with Xanthomonas oryzae and with Bacillus pumilus was 0 mm each time. Further, the zone of inhibition at 100 µg/disc in the assay on Klebsiella pneumoniae is 0 mm. In assay [4], the IC50 worked out at 29.62 mg/L (≈ 93 µM). Besides, the LC50 was determined as 713 mg/L (≈ 2240 µM) in the assay on Athelia rolfsii and 718 mg/L (≈ 2260 µM) in the assay with Rhizoctonia solani.
In the case of `COc1ccc(C2CC(c3ccc4c(c3)OCO4)=Cc3n[nH]c(O)c32)cc1` (configuration not stated), the Activity in assay [1] came to 89.8%; in assay [2], 56.1%; in assay [3] it was 89.9%; in [4], 56.1%; in [5], 89.5%; in [6], 84.2%. The Activity worked out at 91.9% in assay [7]; 19% in assay [8]; 30.4% in assay [9]; 90.1% in assay [10]; 90.7% in [11]. Further, the zone of inhibition at 100 µg/disc in the assay on Dickeya chrysanthemi, in the assay on Bacillus thuringiensis, with Staphylococcus aureus, in the assay with Pseudomonas aeruginosa, in the assay with Xanthomonas oryzae and with Bacillus pumilus was 0 mm each time. Further, the zone of inhibition at 100 µg/disc with Klebsiella pneumoniae came to 0 mm. Also, the IC50 in [4] came to 25.2 mg/L (≈ 69.5 µM). The LC50 in the assay on Athelia rolfsii is 897 mg/L (≈ 2480 µM); with Rhizoctonia solani, 643 mg/L (≈ 1770 µM).
Consider `COc1cc(C2CC(c3ccccc3)=Cc3n[nH]c(O)c32)cc(OC)c1OC` (configuration not stated), for which the Activity in assay [1] stood at 91.2%; in assay [2], 67.1%; in [3], 90.5%; in assay [4], 67.1%; in assay [5], 90.7%; in assay [6], 86.4%. Moreover, the Activity in assay [7] worked out at 92.3%; in assay [8], 18.1%; in assay [9] it was 31.5%; in assay [10] it was 90.8%; in assay [11], 91.8%. Moreover, the zone of inhibition at 100 µg/disc in the assay on Dickeya chrysanthemi, in the assay on Bacillus thuringiensis, with Staphylococcus aureus, in the assay with Pseudomonas aeruginosa, with Xanthomonas oryzae and in the assay on Bacillus pumilus was 0 mm throughout. In addition, the zone of inhibition at 100 µg/disc with Klebsiella pneumoniae came to 0 mm. Further, in assay [4], the IC50 worked out at 22.28 mg/L (≈ 58.9 µM). Also, the LC50 with Athelia rolfsii amounted to 1020 mg/L (≈ 2710 µM); in the assay with Rhizoctonia solani it was 917 mg/L (≈ 2420 µM).
Regarding `COc1ccc(C2CC(c3ccc(C)cc3)=Cc3n[nH]c(O)c32)cc1OC` (configuration not stated), the Activity in assay [1] came out at 91.6%; in assay [2], 62.6%; in assay [3], 91.7%; in [4] it was 62.6%; in assay [5], 80.3%; in assay [6], 78.5%. For the same molecule, the Activity in assay [7] was determined as 91.4%; in assay [8] it was 15%; in assay [9] it was 25.9%; in assay [10], 91%; in assay [11], 81.8%. The zone of inhibition at 100 µg/disc in the assay on Dickeya chrysanthemi, in the assay with Bacillus thuringiensis, in the assay on Staphylococcus aureus, with Pseudomonas aeruginosa, in the assay with Xanthomonas oryzae and in the assay on Bacillus pumilus was 0 mm throughout. The zone of inhibition at 100 µg/disc in the assay on Klebsiella pneumoniae amounted to 0 mm. The IC50 in assay [4] was determined as 33.12 mg/L (≈ 91.4 µM). For the same molecule, the LC50 was 939 mg/L (≈ 2590 µM) in the assay with Athelia rolfsii and 861 mg/L (≈ 2380 µM) with Rhizoctonia solani.

Values taken from ChEMBL document CHEMBL3045565, “Microwave synthesis, characterization and bio-efficacy evaluation of novel chalcone based 6-carbethoxy-2-cyclohexen-1-one and 2H-indazol-3-ol derivatives” (Eur J Med Chem, 2013).
